Test results from ChEMBL document CHEMBL3608301, “Phenolic Compounds from Atriplex littoralis and Their Radiation-Mitigating Activity” (J Nat Prod, 2015).

Columns and labels:
[1] = system: PBL; assay: Radioprotective activity in 2-Gy gamma irradiated human PBL assessed as incidence of micronuclei in binucleated cells at 0.8 uM treated for 2 to 19 hrs followed by compound washout measured after 72 hrs by cytochalasin-B-blocked micronucleus assay (reference value: 1.2 +/- 0.03); format: functional
In short: (§1)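 Venous blood from five healthy male volunteers was γ-irradiated at 2 Gy (0.45 Gy/min) at room temperature and cultured. Compounds (0.8−7.4 μM final) were added 2 to 19 h after irradiation, at 37 °C. Cultures were then rinsed and moved to fresh RPMI 1640 for 72 h. Cytokinesis-block micronucleus assay: ≥1000 binucleated cells scored per sample (Countryman–Heddle criteria). Controls were non-treated irradiated cultures; one-way ANOVA with Tukey test.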

[2] = system: PBL; assay: Toxicity in 2-Gy gamma irradiated human PBL assessed as cytokinesis-block proliferation index at 0.8 uM treated for 2 to 19 hrs followed by compound washout measured after 72 hrs (reference value: 1.6 +/- 0.1); format: cell-based
[3] = system: PBL; assay: Radioprotective activity in 2-Gy gamma irradiated human PBL assessed as binucleated cells with micronuclei at 1.5 uM treated for 2 to 19 hrs followed by compound washout measured after 72 hrs by cytochalasin-B-blocked micronucleus assay (reference value: 15.5 +/- 0.6%); format: functional; in short: as §1
[4] = system: PBL; assay: Radioprotective activity in 2-Gy gamma irradiated human PBL assessed as incidence of micronuclei in binucleated cells at 3.1 uM treated for 2 to 19 hrs followed by compound washout measured after 72 hrs by cytochalasin-B-blocked micronucleus assay (reference value: 1.2 +/- 0.03); format: functional; in short: as §1
[5] = system: PBL; assay: Radioprotective activity in 2-Gy gamma irradiated human PBL assessed as incidence of micronuclei in binucleated cells at 1.5 uM treated for 2 to 19 hrs followed by compound washout measured after 72 hrs by cytochalasin-B-blocked micronucleus assay (reference value: 1.2 +/- 0.03); format: functional; in short: as §1
[6] = system: PBL; assay: Radioprotective activity in 2-Gy gamma irradiated human PBL assessed as frequency of micronuclei at 3.1 uM treated for 2 to 19 hrs followed by compound washout measured after 72 hrs by cytochalasin-B-blocked micronucleus assay relative to control; format: functional; in short: as §1
[7] = system: PBL; assay: Radioprotective activity in 2-Gy gamma irradiated human PBL assessed as incidence of micronuclei in 1000 binucleated cells at 3.1 uM treated for 2 to 19 hrs followed by compound washout measured after 72 hrs by cytochalasin-B-blocked micronucleus assay (reference value: 183 +/- 9.6); format: functional; in short: as §1
[8] = system: PBL; assay: Radioprotective activity in 2-Gy gamma irradiated human PBL assessed as incidence of micronuclei in 1000 binucleated cells at 1.5 uM treated for 2 to 19 hrs followed by compound washout measured after 72 hrs by cytochalasin-B-blocked micronucleus assay (reference value: 183 +/- 9.6); format: functional; in short: as §1
[9] = system: PBL; assay: Radioprotective activity in 2-Gy gamma irradiated human PBL assessed as frequency of micronuclei at 1.5 uM treated for 2 to 19 hrs followed by compound washout measured after 72 hrs by cytochalasin-B-blocked micronucleus assay relative to control; format: functional; in short: as §1
[10] = system: PBL; assay: Radioprotective activity in 2-Gy gamma irradiated human PBL assessed as binucleated cells with micronuclei at 3.1 uM treated for 2 to 19 hrs followed by compound washout measured after 72 hrs by cytochalasin-B-blocked micronucleus assay (reference value: 15.5 +/- 0.6%); format: functional; in short: as §1
[11] = system: PBL; assay: Toxicity in 2-Gy gamma irradiated human PBL assessed as cytokinesis-block proliferation index at 1.5 uM treated for 2 to 19 hrs followed by compound washout measured after 72 hrs (reference value: 1.6 +/- 0.1); format: cell-based
[12] = system: PBL; assay: Radioprotective activity in 2-Gy gamma irradiated human PBL assessed as frequency of micronuclei at 0.8 uM treated for 2 to 19 hrs followed by compound washout measured after 72 hrs by cytochalasin-B-blocked micronucleus assay relative to control; format: functional; in short: as §1
[13] = system: PBL; assay: Radioprotective activity in 2-Gy gamma irradiated human PBL assessed as incidence of micronuclei in 1000 binucleated cells at 0.8 uM treated for 2 to 19 hrs followed by compound washout measured after 72 hrs by cytochalasin-B-blocked micronucleus assay (reference value: 183 +/- 9.6); format: functional; in short: as §1
[14] = system: PBL; assay: Toxicity in 2-Gy gamma irradiated human PBL assessed as cytokinesis-block proliferation index at 3.1 uM treated for 2 to 19 hrs followed by compound washout measured after 72 hrs (reference value: 1.6 +/- 0.1); format: cell-based
[15] = system: PBL; assay: Radioprotective activity in 2-Gy gamma irradiated human PBL assessed as binucleated cells with micronuclei at 0.8 uM treated for 2 to 19 hrs followed by compound washout measured after 72 hrs by cytochalasin-B-blocked micronucleus assay (reference value: 15.5 +/- 0.6%); format: functional; in short: as §1
[16] = system: PBL; assay: Radioprotective activity in 2-Gy gamma irradiated human PBL assessed as frequency of micronuclei at 4 uM treated for 2 to 19 hrs followed by compound washout measured after 72 hrs by cytochalasin-B-blocked micronucleus assay relative to control; format: functional; in short: as §1
[17] = system: PBL; assay: Radioprotective activity in 2-Gy gamma irradiated human PBL assessed as binucleated cells with micronuclei at 2 uM treated for 2 to 19 hrs followed by compound washout measured after 72 hrs by cytochalasin-B-blocked micronucleus assay (reference value: 15.5 +/- 0.6%); format: functional; in short: as §1
[18] = system: PBL; assay: Radioprotective activity in 2-Gy gamma irradiated human PBL assessed as incidence of micronuclei in 1000 binucleated cells at 4 uM treated for 2 to 19 hrs followed by compound washout measured after 72 hrs by cytochalasin-B-blocked micronucleus assay (reference value: 183 +/- 9.6); format: functional; in short: as §1
[19] = system: PBL; assay: Radioprotective activity in 2-Gy gamma irradiated human PBL assessed as binucleated cells with micronuclei at 1 uM treated for 2 to 19 hrs followed by compound washout measured after 72 hrs by cytochalasin-B-blocked micronucleus assay (reference value: 15.5 +/- 0.6%); format: functional; in short: as §1
[20] = system: PBL; assay: Radioprotective activity in 2-Gy gamma irradiated human PBL assessed as binucleated cells with micronuclei at 4 uM treated for 2 to 19 hrs followed by compound washout measured after 72 hrs by cytochalasin-B-blocked micronucleus assay (reference value: 15.5 +/- 0.6%); format: functional; in short: as §1
[21] = system: PBL; assay: Toxicity in 2-Gy gamma irradiated human PBL assessed as cytokinesis-block proliferation index at 1 uM treated for 2 to 19 hrs followed by compound washout measured after 72 hrs (reference value: 1.6 +/- 0.1); format: cell-based
[22] = system: PBL; assay: Toxicity in 2-Gy gamma irradiated human PBL assessed as cytokinesis-block proliferation index at 2 uM treated for 2 to 19 hrs followed by compound washout measured after 72 hrs (reference value: 1.6 +/- 0.1); format: cell-based
[23] = system: PBL; assay: Radioprotective activity in 2-Gy gamma irradiated human PBL assessed as frequency of micronuclei at 2 uM treated for 2 to 19 hrs followed by compound washout measured after 72 hrs by cytochalasin-B-blocked micronucleus assay relative to control; format: functional; in short: as §1
[24] = system: PBL; assay: Toxicity in 2-Gy gamma irradiated human PBL assessed as cytokinesis-block proliferation index at 4 uM treated for 2 to 19 hrs followed by compound washout measured after 72 hrs (reference value: 1.6 +/- 0.1); format: cell-based
[25] = system: PBL; assay: Radioprotective activity in 2-Gy gamma irradiated human PBL assessed as incidence of micronuclei in 1000 binucleated cells at 1 uM treated for 2 to 19 hrs followed by compound washout measured after 72 hrs by cytochalasin-B-blocked micronucleus assay (reference value: 183 +/- 9.6); format: functional; in short: as §1
[26] = system: PBL; assay: Radioprotective activity in 2-Gy gamma irradiated human PBL assessed as incidence of micronuclei in binucleated cells at 1 uM treated for 2 to 19 hrs followed by compound washout measured after 72 hrs by cytochalasin-B-blocked micronucleus assay (reference value: 1.2 +/- 0.03); format: functional; in short: as §1
[27] = system: PBL; assay: Radioprotective activity in 2-Gy gamma irradiated human PBL assessed as incidence of micronuclei in 1000 binucleated cells at 2 uM treated for 2 to 19 hrs followed by compound washout measured after 72 hrs by cytochalasin-B-blocked micronucleus assay (reference value: 183 +/- 9.6); format: functional; in short: as §1
[28] = system: PBL; assay: Radioprotective activity in 2-Gy gamma irradiated human PBL assessed as incidence of micronuclei in binucleated cells at 2 uM treated for 2 to 19 hrs followed by compound washout measured after 72 hrs by cytochalasin-B-blocked micronucleus assay (reference value: 1.2 +/- 0.03); format: functional; in short: as §1
[29] = system: PBL; assay: Radioprotective activity in 2-Gy gamma irradiated human PBL assessed as incidence of micronuclei in binucleated cells at 4 uM treated for 2 to 19 hrs followed by compound washout measured after 72 hrs by cytochalasin-B-blocked micronucleus assay (reference value: 1.2 +/- 0.03); format: functional; in short: as §1
[30] = system: PBL; assay: Radioprotective activity in 2-Gy gamma irradiated human PBL assessed as frequency of micronuclei at 1 uM treated for 2 to 19 hrs followed by compound washout measured after 72 hrs by cytochalasin-B-blocked micronucleus assay relative to control; format: functional; in short: as §1

Row | SMILES | Activity [1] | Activity [2] | Activity [3] [%] | Activity [4] | Activity [5] | Activity [6] [%] | Activity [7] | Activity [8] | Activity [9] [%] | Activity [10] [%] | Activity [11] | Activity [12] [%] | Activity [13] | Activity [14] | Activity [15] [%] | other results
1 | COc1cc(-c2oc3cc4c(c(O)c3c(=O)c2O[C@@H]2O[C@H](CO[C@@H]3O[C@@H](C)[C@H](O)[C@@H](O)[C@H]3O)[C@@H](O)[C@H](O)[C@H]2O)OCO4)ccc1O | 1.2 | 1.6 | 10.8 | 1.2 | 1.2 | 77.3 | 141.4 | 131.3 | 71.7 | 11.7 | 1.6 | 69.2 | 126.6 | 1.6 | 11.2 | 
2 | C[C@@H]1O[C@@H](O[C@H]2[C@H](Oc3c(-c4ccc(O)c(O)c4)oc4cc5c(c(O)c4c3=O)OCO5)O[C@H](CO)[C@@H](O)[C@@H]2O)[C@H](O)[C@H](O)[C@H]1O | 1.2 | 1.7 | 14.1 | 1.2 | 1.3 | 102.2 | 187 | 178.8 | 97.7 | 15.3 | 1.7 | 98.9 | 181 | 1.7 | 15.1 | 
3 | COc1cc(-c2oc3cc(O)c(OC)c(O)c3c(=O)c2O[C@@H]2O[C@H](CO)[C@@H](O)[C@H](O)[C@H]2O)ccc1O |  |  |  |  |  |  |  |  |  |  |  |  |  |  |  | Activity [16]: 80.9%; Activity [17]: 11.7%; Activity [18]: 148; Activity [19]: 12.1%; Activity [20]: 12.3%; Activity [21]: 1.6; Activity [22]: 1.6; Activity [23]: 76.1%; Activity [24]: 1.6; Activity [25]: 141.8; Activity [26]: 1.2; Activity [27]: 139.3; Activity [28]: 1.2; Activity [29]: 1.2; Activity [30]: 77.5%
